Calls of active or inactive are those of the source. The calls are words filed in the database; no cut-off is given here.
Legend:
[1] = tested on: BMDM; experiment: Inhibition of RANKL-induced osteoclastogenesis in C57BL/6 mouse bone marrow macrophages assessed as reduction in NFATc1 expression at 0.5 uM measured over 5 days by Western blot analysis; assay type: functional, cell-based
Procedure, shortened: (§1)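 C57BL/6 BMM were grown with M-CSF plus RANKL over the course of osteoclastogenesis, treated at 0.5 or 10 μM. NF-κB and NFATc1 were followed by Western blot. The negative control was M-CSF only.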

[2] = tested on: Mus musculus; experiment: Antiosteoporotic activity in ddY mouse model of OVX-induced osteoporosis assessed as increase in femur bone mineral density at 1 mg/kg, po administered once daily via gavage for 4 weeks by microcomputed tomographic analysis; assay type: functional, organism-based
Procedure, shortened: (§2)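 Female ddY mice were ovariectomized. Oral gavage began 1 week after surgery and ran once daily for 28 d. Vehicle was 300 μL PBS containing 0.5% (v/v) DMSO, also given to sham and OVX controls. Mice were then euthanized and femur and tibia fixed for CT imaging. Values are mean ± SD of four mice.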

[3] = tested on: Mus musculus; experiment: Antiosteoporotic activity in ddY mouse model of OVX-induced osteoporosis assessed as increase in ratio of bone volume/trabecular volume in femur bone at 1 mg/kg, po administered once daily via gavage for 4 weeks by microcomputed tomographic analysis; assay type: functional, organism-based; procedure, shortened: as §2
[4] = tested on: Mus musculus; experiment: Antiosteoporotic activity in ddY mouse model of OVX-induced osteoporosis assessed as increase in trabecular number in femur bone at 1 mg/kg, po administered once daily via gavage for 4 weeks by microcomputed tomographic analysis; assay type: functional, organism-based; procedure, shortened: as §2
[5] = tested on: Mus musculus; experiment: Antiosteoporotic activity in ddY mouse model of OVX-induced osteoporosis assessed as reduction in trabecular separation in femur bone at 1 mg/kg, po administered once daily via gavage for 4 weeks by microcomputed tomographic analysis; assay type: functional, organism-based; procedure, shortened: as §2
[6] = tested on: Mus musculus; experiment: Antiosteoporotic activity in ddY mouse model of OVX-induced osteoporosis assessed as increase in trabecular thickness in femur bone at 1 mg/kg, po administered once daily via gavage for 4 weeks by microcomputed tomographic analysis; assay type: functional, organism-based; procedure, shortened: as §2
[7] = Potency index, ratio of alendronate IC50 to test compound IC50 for inhibition of M-CSF/RANKL-induced osteoclast differentiation in C57BL/6 mouse bone marrow macrophages by measuring decrease in multinucleated TRAP+ cells incubated for 6 days with fresh media replacement on day 3 and measured on day 6 by TRAP staining-based microscopic analysis; assay type: functional, BMDM
[8] = tested on: BMDM; experiment: Inhibition of RANKL-induced osteoclastogenesis in C57BL/6 mouse bone marrow macrophages assessed as effect on NFkappaB expression at 10 uM measured over 5 days by Western blot analysis; assay type: functional, cell-based; procedure, shortened: as §1
[9] = tested on: MC3T3-E1; experiment: Induction of osteoblast differentiation in mouse MC3T3-E1 cells co-cultured with C57BL/6 mouse bone marrow macrophages assessed as activation of ALP production at 10 uM measured on day 14 relative to control; assay type: functional
Procedure, shortened: (§3)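 MC3T3-E1 cells were cocultured with C57BL/6 BMM in differentiation factors for both cell types, with 10 μM compound, and grown for 21 d. ALP production was measured at 7, 14 and 21 d after coculture induction, relative to untreated cells.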

[10] = Inhibition of M-CSF/RANKL-induced osteoclast differentiation in C57BL/6 mouse bone marrow macrophage assessed as reduction in bone resorption at 7.8 uM treated for 3 days starting from 6 days post M-CSF/RANKL-stimulation by europium-conjugated collagen based time-resolved fluorescence assay relative to control; assay type: functional, BMDM; design: scale not given: the % may be the effect or the level left
Procedure, shortened: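 Mature multinucleated osteoclasts differentiated from C57BL/6 BMM were exposed to compound for 3 d in a bone resorption assay. Resorption was compared with untreated mature osteoclasts.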

[11] = tested on: MC3T3-E1; experiment: Induction of osteoblast differentiation in ascorbic acid/beta-glycerophosphate-induced mouse MC3T3-E1 cells co-cultured with C57BL/6 mouse bone marrow macrophages at 10 uM measured on day 6 by TRAP staining-based inverted microscopic analysis; assay type: functional, cell-based
[12] = tested on: BMDM; experiment: Inhibition of M-CSF/RANKL-induced osteoclast differentiation in C57BL/6 mouse bone marrow macrophages co-cultured with mouse MC3T3-E1 cells assessed as reduction in multinucleated TRAP+ cells measured on day 6 by TRAP staining-based inverted microscopic analysis; assay type: functional, cell-based
Procedure, shortened: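 C57BL/6 BMM were cocultured with MC3T3-E1 preosteoblasts in osteoclast and osteoblast differentiation factors. The negative control had M-CSF only. Compound was added at a final 10 μM. TRAP staining and inverted-microscope inspection were done on day 6.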

[13] = tested on: MC3T3-E1; experiment: Induction of osteoblast differentiation in mouse MC3T3-E1 cells co-cultured with C57BL/6 mouse bone marrow macrophages assessed as activation of ALP production at 10 uM measured on day 21 relative to control; assay type: functional; procedure, shortened: as §3
[14] = tested on: MC3T3-E1; experiment: Induction of osteoblast differentiation in mouse MC3T3-E1 cells assessed as increase in osteocalcin expression at 50 uM after 7 days by Western blot analysis relative to control; assay type: functional
Procedure, shortened: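 MC3T3-E1 cells were differentiated with osteoblast differentiation factors, with or without 50 μM compound, for 21 d. The negative control lacked differentiation factors. Osteocalcin in culture medium was measured by Western blot at 7, 14 and 21 d. Values are mean ± SD of three independent experiments.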

[15] = tested on: BMDM; experiment: Inhibition of M-CSF/RANKL-induced osteoclast differentiation in C57BL/6 mouse bone marrow macrophages co-cultured with mouse MC3T3-E1 at 10 uM measured on day 14; assay type: functional, cell-based
[16] = tested on: BMDM; experiment: Inhibition of M-CSF/RANKL-induced osteoclast differentiation in C57BL/6 mouse bone marrow macrophages co-cultured with mouse MC3T3-E1 at 10 uM measured on day 21; assay type: functional, cell-based
[17] = tested on: MC3T3-E1; experiment: Induction of osteoblast differentiation in ascorbic acid/beta-glycerophosphate-induced mouse MC3T3-E1 cells co-cultured with C57BL/6 mouse bone marrow macrophages assessed as increase in osteocalcin expression at 10 uM measured on day 14 by Western blot analysis; assay type: functional, cell-based
Procedure, shortened: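 MC3T3-E1 and C57BL/6 BMM cocultures were given osteoblast plus osteoclast differentiation factors, with or without 10 μM compound, for 21 d. The negative control had M-CSF only. Osteocalcin in culture medium was quantified by Western blot at 7, 14 and 21 d.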

[18] = tested on: BMDM; experiment: Effect on NFkappaB expression in M-CSF induced C57BL/6 mouse bone marrow macrophages at 10 uM measured over 5 days by Western blot analysis; assay type: functional, cell-based
Procedure, shortened: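 C57BL/6 BMM were proliferated with M-CSF alone without RANKL and treated at 0.5 or 10 μM. NF-κB expression was followed over time by Western blot.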

[19] = tested on: MC3T3-E1; experiment: Induction of osteoblast differentiation in ascorbic acid/beta-glycerophosphate-induced mouse MC3T3-E1 cells assessed as increase in RUNX2 expression at 50 uM after 14 days by Western blot analysis relative to control; assay type: functional
Procedure, shortened: (§4)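 MC3T3-E1 cells were induced with osteoblast differentiation factors, with or without 50 μM compound, for 21 d. Cells were harvested at 7, 14 and 21 d and RUNX2 was quantified by Western blot against untreated differentiated cells. The negative control lacked differentiation factors. Values are mean ± SD of three independent experiments.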

[20] = tested on: MC3T3-E1; experiment: Induction of osteoblast differentiation in mouse ascorbic acid/beta-glycerophosphate-induced MC3T3-E1 cells assessed as increase in RUNX2 expression at 50 uM after 21 days by Western blot analysis relative to control; assay type: functional; procedure, shortened: as §4
[21] = tested on: PC-3; experiment: Antiproliferative activity against human PC3 cells after 24 hrs by MTT assay; assay type: functional; conditions: PC-3, 24 h, read-out: LD50 (the source's name)
Procedure, shortened: (§5)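 Cells were maintained in DMEM at 37 °C under 5% CO2. Growth and survival were estimated by MTT assay, and the value is reported as LD50.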

[22] = tested on: B16-F10; experiment: Antiproliferative activity against mouse B16F10 cells after 24 hrs by MTT assay; assay type: functional; conditions: B16-F10, 24 h, read-out: LD50 (the source's name); procedure, shortened: as §5

COc1ccc(/C=C/C(C)=O)cc1O
inhibition [1]: Active
Activity [2]: Active
Activity [3]: Active
Activity [4]: Active
Activity [5]: Active
Activity [6]: Active
Ratio IC50 [7]: 30

CC(=O)/C=C/c1ccc(O)c(O)c1
inhibition [8]: inactive
Activity [9]: 110%
Activity [10]: <=59%
Activity [11]: Active
inhibition [12]: Dose-dependent effect
Activity [13]: 100%
fold change (FC) [14]: 1.8
inhibition [15]: Active
inhibition [16]: Active
Activity [17]: Active
Activity [18]: inactive
fold change (FC) [19]: 1.4
fold change (FC) [20]: 3.2
CC50 [21]: 66 µM
CC50 [22]: 65 µM

— ChEMBL document CHEMBL4364291, “Benzylideneacetone Derivatives Inhibit Osteoclastogenesis and Activate Osteoblastogenesis Independently Based on Specific Structure-Activity Relationship” (J Med Chem, 2019)
